The results in this text go back to PubChem BioAssay.

For part of these data: Results with a measured potency or affinity are listed apart. Calls of active or inactive are those of the source.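 The calls were made as follows, unless noted: active = earlier screen potentiator hit that boosts the TRPC4 ion channel at some dose, with a dose response; inactive = no potentiation, no dose response, or not a prior hit.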

Short transient receptor potential channel 6 (Mus musculus), sequence (Q61143 whole entry, looked up): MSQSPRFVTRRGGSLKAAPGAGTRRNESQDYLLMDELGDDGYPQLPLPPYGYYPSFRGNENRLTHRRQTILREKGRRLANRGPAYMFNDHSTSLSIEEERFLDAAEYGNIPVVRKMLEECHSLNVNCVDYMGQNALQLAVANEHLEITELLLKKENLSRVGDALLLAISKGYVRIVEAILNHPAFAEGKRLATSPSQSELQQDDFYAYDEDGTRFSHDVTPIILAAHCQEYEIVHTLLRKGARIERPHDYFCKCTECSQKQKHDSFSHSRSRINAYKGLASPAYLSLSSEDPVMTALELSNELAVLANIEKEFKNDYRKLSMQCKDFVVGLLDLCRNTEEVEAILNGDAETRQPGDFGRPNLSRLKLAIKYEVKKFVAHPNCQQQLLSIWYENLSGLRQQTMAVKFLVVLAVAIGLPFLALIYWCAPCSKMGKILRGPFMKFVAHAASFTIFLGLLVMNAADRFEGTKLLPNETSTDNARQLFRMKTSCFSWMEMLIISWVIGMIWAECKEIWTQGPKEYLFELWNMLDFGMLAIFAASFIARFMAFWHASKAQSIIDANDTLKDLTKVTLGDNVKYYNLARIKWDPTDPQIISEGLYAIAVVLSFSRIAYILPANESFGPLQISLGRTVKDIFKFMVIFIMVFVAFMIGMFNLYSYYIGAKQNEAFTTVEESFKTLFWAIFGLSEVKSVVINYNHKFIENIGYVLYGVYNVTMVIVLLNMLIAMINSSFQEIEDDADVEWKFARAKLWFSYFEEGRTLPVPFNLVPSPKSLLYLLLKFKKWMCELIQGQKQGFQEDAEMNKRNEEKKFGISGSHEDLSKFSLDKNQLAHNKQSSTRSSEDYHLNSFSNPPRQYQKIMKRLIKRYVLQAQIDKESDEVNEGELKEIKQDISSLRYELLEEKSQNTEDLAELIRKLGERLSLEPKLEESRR
Short transient receptor potential channel 4 (Mus musculus), sequence (Q9QUQ5 whole entry, looked up): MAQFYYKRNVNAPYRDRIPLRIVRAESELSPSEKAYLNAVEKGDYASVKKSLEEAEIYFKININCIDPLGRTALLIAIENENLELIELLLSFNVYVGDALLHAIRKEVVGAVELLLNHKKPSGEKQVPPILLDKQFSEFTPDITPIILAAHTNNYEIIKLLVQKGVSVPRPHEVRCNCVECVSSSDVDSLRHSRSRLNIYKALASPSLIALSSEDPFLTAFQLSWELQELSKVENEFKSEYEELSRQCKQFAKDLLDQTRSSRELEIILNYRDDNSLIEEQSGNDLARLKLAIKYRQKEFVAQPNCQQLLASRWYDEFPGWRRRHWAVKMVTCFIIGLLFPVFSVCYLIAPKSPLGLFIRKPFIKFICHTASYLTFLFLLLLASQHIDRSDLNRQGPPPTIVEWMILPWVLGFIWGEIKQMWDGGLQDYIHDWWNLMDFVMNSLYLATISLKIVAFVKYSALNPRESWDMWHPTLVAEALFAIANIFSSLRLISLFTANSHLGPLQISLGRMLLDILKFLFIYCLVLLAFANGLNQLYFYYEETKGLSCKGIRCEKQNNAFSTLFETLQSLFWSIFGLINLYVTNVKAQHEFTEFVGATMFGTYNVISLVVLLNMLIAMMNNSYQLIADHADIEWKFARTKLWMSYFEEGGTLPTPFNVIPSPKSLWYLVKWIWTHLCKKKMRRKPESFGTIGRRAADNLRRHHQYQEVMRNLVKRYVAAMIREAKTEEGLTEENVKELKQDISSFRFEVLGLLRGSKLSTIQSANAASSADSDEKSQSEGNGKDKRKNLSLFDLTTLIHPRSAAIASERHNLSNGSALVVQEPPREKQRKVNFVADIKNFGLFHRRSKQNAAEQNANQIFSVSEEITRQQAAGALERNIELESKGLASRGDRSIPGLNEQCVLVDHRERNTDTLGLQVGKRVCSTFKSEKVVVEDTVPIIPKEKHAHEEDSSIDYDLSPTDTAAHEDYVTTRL

The first test has as its target Short transient receptor potential channel 4 (Mus musculus) (UniProt Q9QUQ5). In words: TRPC4 positive allosteric modulators, dose response, cell-based, HEK293 TRPC4/mu-opioid, Fluo-4 calcium, EC20 DAMGO (AID 434941).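 Also: calcium entry triggered by an EC20 dose of DAMGO at the co-expressed mu-opioid receptor.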 To be noted: HEK293 TRPC4/mu-opioid cells, Fluo-4 calcium fluorescence; series mostly up to 20 µM.
As for `Cc1cc(/C=C2/C(=N)N3C(=NC2=O)SN=C3S(C)(=O)=O)c(C)n1-c1ccccc1F`, the outcome was inactive.
Same read-out and setting: the entry for `Cc1ccc(O)c(CNc2nc3ccccc3[nH]2)c1` is “inactive”.
As to `CC(Oc1ccc(Cl)cc1Cl)c1nc(-c2ccccn2)no1` (stereo not drawn), the outcome was inactive.
For the compound `Fc1ccccc1COc1ccccc1CNCc1ccncc1`, the outcome was inactive.
For `CC12CC3(C)CC(C)(C1)CC(NC(=O)N1CCCC1)(C2)C3`, the result was inactive.
On the same count and under the same terms, under `Clc1cccc(COn2c(-c3ccc(Cl)cc3Cl)nc3ncccc32)c1` stands “inactive”.
Consider `CC1CCN(CCCOc2ccc(OCc3ccccc3)cc2)CC1`, for which the outcome was inactive.
As for `CCN(CC)C(=O)C1CCCN(Cc2cccc(Oc3ccccc3)c2)C1` (stereo not drawn), the result was inactive.
On the same count and under the same terms, the entry for `O=C(O)c1ccc(NC(=S)NC(=O)c2ccc(-c3ccccc3)cc2)cc1` is “inactive”; for `Cc1ccc(C)c2[nH]c(=O)c(CN(Cc3nnnn3C3CCCCC3)CC3CCCO3)cc12` (stereo not drawn) it is “inactive”.
The same measure, in the same setting: under `CC(C)CN(CC(C)C)c1nc(N)c(C#N)c(CC#N)c1C#N` stands “inactive”; under `CC(C)Oc1cccc(C(=O)C2CCCN(Cc3cnn(C(C)C)c3)C2)c1` (stereo not drawn), “inactive”.
In the case of `Cc1ccc(O)c(Sc2cc(C)ccc2O)c1`, the result was inactive.
`Cc1cccc(Cn2c(C(C)(C)C)cc3cccnc32)c1`: the result was inactive.
For `Cc1cc(N2CCC(C)CC2)nc2cccc(O)c12`, the outcome was inactive.
As to `CSCCNCc1cn(-c2ccc(F)cc2F)nc1-c1ccccc1C`, the result was inactive.
Turning to `CC(/C=C1\SC(=S)N(C(C(=O)O)C(C)C)C1=O)=C\c1ccccc1` (stereo not drawn), the result was inactive.
For the compound `CCN(CC)CCn1c2ccccc2c2cnc(N)c(C#N)c21`, the result was inactive.
`CCOC(=O)C1CCN(CC(O)COc2ccc(C(C)(C)C)cc2)CC1` (stereo not drawn): the outcome was inactive.
Same read-out and setting: under `CCOC(=O)c1oc2ccccc2c1CN1CCCCC1` stands “inactive”.
`CC(C)Cc1cc(CN2CCCC(CO)(Cc3cccc(Cl)c3)C2)[nH]n1` (stereo not drawn): the outcome was inactive.
On to `CCCCOc1ccc(CSCCN=C(N)N)cc1`, for which the outcome was inactive.
Turning to `N#Cc1c(NC(=O)C2CC(Cl)=CCC2C(=O)O)sc2c1CCCCC2` (stereo not drawn), the result was inactive.
With `Cc1ccccc1C(=O)NC1CC2CCC(C1)N2Cc1ccccc1` (stereo not drawn), the outcome was inactive.
`COc1ccc(/C=C2\SC(=S)N(C(Cc3ccccc3)C(=O)O)C2=O)cc1` (stereo not drawn): the outcome was inactive.
For the compound `Cc1cc(NCc2ccccc2)nc(N2CCOCC2)n1`, the result was inactive.
`CCCc1nc(SC2CCCC2)c2c(=O)n(C)c(=O)n(C)c2n1`: the outcome was inactive.
Same read-out and setting: under `Fc1ccccc1Sc1ccccc1CNC1=NCCN1` stands “inactive”; under `CCc1nc2ccccc2n1Cc1ccccc1OC`, “inactive”; under `CSc1nc(N2CCOCC2)c2c3c(sc2n1)CCCC3`, “inactive”.
In the case of `COc1cccc(CNC(=O)CCC2CCCN(Cc3cc(Cl)ccc3O)C2)c1` (stereo not drawn), the result was inactive.
Turning to `CCOC(=O)C1(Cc2ccccc2C)CCCN(Cc2ccc(NC(C)=O)cc2)C1` (stereo not drawn), the result was inactive.
As to `CCn1c(NCc2c[nH]c3ccccc23)nc2ccccc21`, the outcome was inactive.
On to `O=C(c1ccc2c(c1)OCO2)C1CCCN(Cc2ccccc2OC(F)F)C1` (stereo not drawn), for which the outcome was inactive.
For `CC(C)(C)c1cc2cccnc2n1Cc1ccccc1`, the result was inactive.
On to `Cc1cccc(C)c1-n1cccc1/C=C1\SC(=S)N(c2cccc(C(=O)O)c2)C1=O`, for which the outcome was inactive.
In the case of `COc1ccc2nc(NCc3ccccc3)[nH]c2c1`, the outcome was inactive.
Regarding `Cc1ccc(C(=O)NC(=S)Nc2c(C)ccc3nsnc23)cc1`, the outcome was inactive.
`Cc1ccccc1N1CC(O)(c2cccs2)[N+]2=C1CCCC2` (stereo not drawn): the outcome was inactive.

Another test addresses Short transient receptor potential channel 6 (Mus musculus) (UniProt Q61143). In words: inhibition of mouse TRPC6 channel, confirmation, selectivity assay for TRPC4 inhibitor project, cell-based, HEK293, membrane potential dye, duplicate (AID 434948;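 active = active in primary screen and both duplicates, each dropping signal beyond three positive-control SD with fluorescence still positive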). To be noted: HEK293 TRPC6, membrane potential dye fluorescence, at 10 µM, stimulated with maximal-effect acetylcholine; stronger effect = higher value. The procedure, abridged: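 System: TRPC6-expressing HEK293 cells; Also added: acetylcholine at maximal (ECmax) concentration, added after compound; Incubation: 45 min RT dye load, 110 s compound, 110 s agonist read; Read-out basis: integrated fluorescence change ratio over baseline, normalized to positive controls; Repeats: two replicates; Signal: kinetic fluorescence of membrane potential dye with 5 s baseline.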
Consider `Cc1cc(/C=C2/C(=N)N3C(=NC2=O)SN=C3S(C)(=O)=O)c(C)n1-c1ccccc1F`, for which the call was inactive.
Same read-out and setting: under `Cc1ccc(O)c(CNc2nc3ccccc3[nH]2)c1` stands “inactive”; under `CC(Oc1ccc(Cl)cc1Cl)c1nc(-c2ccccn2)no1` (stereo not drawn), “inactive”; under `Fc1ccccc1COc1ccccc1CNCc1ccncc1`, “inactive”.
On the same count and under the same terms, the entry for `CC12CC3(C)CC(C)(C1)CC(NC(=O)N1CCCC1)(C2)C3` is “inactive”.
For the compound `Clc1cccc(COn2c(-c3ccc(Cl)cc3Cl)nc3ncccc32)c1`, the compound was classed as inactive.
As to `CC1CCN(CCCOc2ccc(OCc3ccccc3)cc2)CC1`, the result was inactive.
As for `CCN(CC)C(=O)C1CCCN(Cc2cccc(Oc3ccccc3)c2)C1` (stereo not drawn), the compound was called inactive.
The same measure, in the same setting: the entry for `O=C(O)c1ccc(NC(=S)NC(=O)c2ccc(-c3ccccc3)cc2)cc1` is “inactive”.
For the compound `Cc1ccc(C)c2[nH]c(=O)c(CN(Cc3nnnn3C3CCCCC3)CC3CCCO3)cc12` (stereo not drawn), the outcome was inactive.
Regarding `CC(C)CN(CC(C)C)c1nc(N)c(C#N)c(CC#N)c1C#N`, the outcome was inactive.
On to `CC(C)Oc1cccc(C(=O)C2CCCN(Cc3cnn(C(C)C)c3)C2)c1` (stereo not drawn), for which the outcome was inactive.
By inhibition is commonly meant the drop in the measured response relative to a control, in per cent. As for `Cc1ccc(O)c(Sc2cc(C)ccc2O)c1`, the inhibition was 44.5% (active).
On to `Cc1cccc(Cn2c(C(C)(C)C)cc3cccnc32)c1`, for which the inhibition was 59.5% (active).
As for `Cc1cc(N2CCC(C)CC2)nc2cccc(O)c12`, the inhibition is 59% (active).
For the compound `CSCCNCc1cn(-c2ccc(F)cc2F)nc1-c1ccccc1C`, the outcome was inactive.
On to `CC(/C=C1\SC(=S)N(C(C(=O)O)C(C)C)C1=O)=C\c1ccccc1` (stereo not drawn), for which the call was inactive.
As to `CCN(CC)CCn1c2ccccc2c2cnc(N)c(C#N)c21`, the compound was classed as inactive.
Consider `CCOC(=O)C1CCN(CC(O)COc2ccc(C(C)(C)C)cc2)CC1` (stereo not drawn), for which the call was inactive.
In the case of `CCOC(=O)c1oc2ccccc2c1CN1CCCCC1`, the compound was classed as inactive.
The same measure, in the same setting: under `CC(C)Cc1cc(CN2CCCC(CO)(Cc3cccc(Cl)c3)C2)[nH]n1` (stereo not drawn) stands “inactive”; under `CCCCOc1ccc(CSCCN=C(N)N)cc1`, “inactive”; under `N#Cc1c(NC(=O)C2CC(Cl)=CCC2C(=O)O)sc2c1CCCCC2` (stereo not drawn), “inactive”.
Still for that read-out and setting: the entry for `Cc1ccccc1C(=O)NC1CC2CCC(C1)N2Cc1ccccc1` (stereo not drawn) is “inactive”.
Consider `COc1ccc(/C=C2\SC(=S)N(C(Cc3ccccc3)C(=O)O)C2=O)cc1` (stereo not drawn), for which the compound was classed as inactive.
Still for that read-out and setting: under `Cc1cc(NCc2ccccc2)nc(N2CCOCC2)n1` stands “inactive”; under `CCCc1nc(SC2CCCC2)c2c(=O)n(C)c(=O)n(C)c2n1`, “inactive”.
On to `Fc1ccccc1Sc1ccccc1CNC1=NCCN1`, for which the result was inactive.
Turning to `CCc1nc2ccccc2n1Cc1ccccc1OC`, the outcome was inactive.
Turning to `CSc1nc(N2CCOCC2)c2c3c(sc2n1)CCCC3`, the compound was called inactive.
In the case of `COc1cccc(CNC(=O)CCC2CCCN(Cc3cc(Cl)ccc3O)C2)c1` (stereo not drawn), the call was inactive.
For the compound `CCOC(=O)C1(Cc2ccccc2C)CCCN(Cc2ccc(NC(C)=O)cc2)C1` (stereo not drawn), the result was inactive.
As to `CCn1c(NCc2c[nH]c3ccccc23)nc2ccccc21`, the compound was called inactive.
On to `O=C(c1ccc2c(c1)OCO2)C1CCCN(Cc2ccccc2OC(F)F)C1` (stereo not drawn), for which the result was inactive.
Turning to `CC(C)(C)c1cc2cccnc2n1Cc1ccccc1`, the call was inactive.
Regarding `Cc1cccc(C)c1-n1cccc1/C=C1\SC(=S)N(c2cccc(C(=O)O)c2)C1=O`, the outcome was inactive.
On to `COc1ccc2nc(NCc3ccccc3)[nH]c2c1`, for which the outcome was inactive.
As to `Cc1ccc(C(=O)NC(=S)Nc2c(C)ccc3nsnc23)cc1`, the compound was called inactive.
As for `Cc1ccccc1N1CC(O)(c2cccs2)[N+]2=C1CCCC2` (stereo not drawn), the outcome was inactive.
